{"data": "Assay results collected from several papers", "CDKL2": "Cyclin-dependent kinase-like 2 (CDKL2, Homo sapiens, UniProt Q92772)", "HIPK4": "Homeodomain-interacting protein kinase 4 (HIPK4, Homo sapiens, UniProt Q8NE63)", "MAOA": "Amine oxidase [flavin-containing] A (MAOA, Homo sapiens, UniProt P21397)", "WEE2": "Wee1-like protein kinase 2 (WEE2, Homo sapiens, UniProt P0C1S8)", "Rps6ka1": "Ribosomal protein S6 kinase alpha-1 (Rps6ka1, Rattus norvegicus, UniProt Q63531)", "note": "Lines come from different studies, so protocols differ."}
{"SMILES": "Cc1ccc(C(=O)Nc2ccc(CN3CCN(C)CC3)c(C(F)(F)F)c2)cc1C#Cc1cnc2cccnn12", "target": "CDKL2", "test": "enzyme activity", "setting": "23.5 nM", "quantity": "remaining activity", "result": "0%"}
{"SMILES": "O=C(O)c1ccc2c(c1)nc(Nc1ccc(Cl)cc1)c1ccncc12", "target": "HIPK4", "test": "enzyme activity, inhibitor, radiometric", "setting": "1 µM", "quantity": "remaining activity", "result": "116%"}
{"SMILES": "COc1cc([N+](=O)[O-])ccc1NC(=O)c1ccc2c(c1)OCO2", "target": "MAOA", "test": "enzyme activity, inhibitor", "setting": "1 µM, 20 min", "quantity": "inhibition", "result": "1%"}
{"SMILES": "COc1cc(NC(C)=O)c(Cl)cc1C(=O)Nc1nccs1", "target": "Histamine H2 receptor (HRH2, Homo sapiens, UniProt P25021)", "test": "cell-free assay", "setting": "10 µM", "quantity": "inhibition", "result": "-21.7%"}
{"SMILES": "CN1CC(Oc2cnc(C#N)cc2-c2ccn3nc(NC(=O)C4CC4)cc3c2)C1", "target": "WEE2", "test": "enzyme activity, inhibitor", "setting": "1 µM", "quantity": "inhibition", "result": "3%"}
{"SMILES": "CC[C@H](C)[C@H](NC(=O)[C@H](CCC(N)=O)NC(=O)[C@H](CC(C)C)NC(=O)[C@H](CCSC)NC(=O)[C@H](CCCCN)NC(=O)[C@H](CO)NC(=O)[C@H](CO)NC(=O)[C@H](CCSC)NC(=O)[C@H](CC(C)C)NC(=O)[C@H](CC(N)=O)NC(=O)[C@@H](NC(=O)[C@@H](NC(=O)[C@H](CO)NC(=O)[C@H](CC(C)C)NC(=O)[C@H](CS)NC(=O)[C@H](CCCNC(=N)N)NC(=O)[C@H](CC(=O)O)NC(=O)[C@H](Cc1c[nH]c2ccccc12)NC(=O)[C@H](Cc1ccccc1)NC(=O)[C@H](C)NC(=O)[C@H](CCC(=O)O)NC(=O)[C@@H](N)CCCCN)C(C)C)[C@@H](C)CC)C(=O)N[C@@H](CC(N)=O)C(=O)N[C@@H](C)C(=O)O", "target": "Cyclin-dependent kinase 5, with p25 (CDK5, Homo sapiens, UniProt Q00535)", "test": "enzyme activity, inhibitor, radiometric", "setting": "100 µM", "quantity": "inhibition", "result": "41%"}
{"SMILES": "Oc1c(Br)cc(Oc2ccc(Br)cc2Br)cc1Br", "target": "Sulfotransferase 1B1 (SULT1B1, Homo sapiens, UniProt O43704)", "test": "enzyme activity, substrate", "quantity": "Km", "result": "44 µM"}
{"SMILES": "COc1cc(Cl)c(C(=O)N[C@@H](CN[C@H]2CC[C@@H](N)CC2)Cc2ccc(C#N)cc2)cc1-c1ccc(CN[C@H](C)c2ccc(C)cc2)o1", "target": "WEE2", "test": "enzyme activity, inhibitor", "setting": "1 µM", "quantity": "remaining activity", "result": "89%"}
{"SMILES": "Cc1cc([N+](=O)[O-])ccc1NC(=O)c1ccc(Cl)cc1", "target": "MAOA", "test": "enzyme activity, inhibitor", "setting": "1 µM, 20 min", "quantity": "inhibition", "result": "13%"}
{"SMILES": "CC1(C)CCC2=C(O1)c1ccccc1C(=O)C2=O", "target": "TcPGFS (Trypanosoma cruzi, UniProt Q8I6L9)", "test": "enzyme activity, inhibitor", "setting": "200 µM", "quantity": "remaining activity", "result": "86%"}
{"SMILES": "CCCOc1ccc(OC)c(F)c1C(=O)c1ccc(C(=O)N[C@@H]2CNC[C@H]2NC(=O)c2ccc3[nH]ncc3c2)cc1", "target": "Rps6ka1", "test": "enzyme activity, inhibitor", "setting": "0.1 µM", "quantity": "remaining activity", "result": "119%"}
{"SMILES": "Cc1ccc(NC(=O)c2ccc(C)c(C(F)(F)F)c2)cc1C#Cc1nn(C2CCC(O)CC2)c2ncnc(N)c12 (stereo not shown)", "target": "Rps6ka1", "test": "cell-free assay", "setting": "10 µM", "quantity": "remaining signal", "result": "20%"}
{"SMILES": "O=C(Nc1ccc([N+](=O)[O-])cc1Cl)c1cc2ccccc2s1", "target": "MAOA", "test": "enzyme activity, inhibitor", "setting": "1 µM, 20 min", "quantity": "inhibition", "result": "11%"}
{"SMILES": "Nc1ncnc2occ(-c3ccc(NC(=O)Nc4cc(C(F)(F)F)ccc4F)cc3)c12", "target": "CDKL2", "test": "cell-free assay", "setting": "20 µM", "quantity": "remaining signal", "result": "0.6%"}
{"SMILES": "CCOc1ccc(C(=O)Nc2ccc(OC(F)(F)F)cc2)cc1OCC", "target": "MAOA", "test": "enzyme activity, inhibitor", "setting": "1 µM, 20 min", "quantity": "inhibition", "result": "5%"}
{"SMILES": "O=C(O)c1ccc2c(c1)nc(Nc1cccc(F)c1)c1ccncc12", "target": "HIPK4", "test": "enzyme activity, inhibitor, radiometric", "setting": "1 µM", "quantity": "remaining activity", "result": "1%"}
{"SMILES": "O=C(Nc1ccc([N+](=O)[O-])cc1C(F)(F)F)c1cc(Cl)ccc1O", "target": "MAOA", "test": "enzyme activity, inhibitor", "setting": "1 µM, 20 min", "quantity": "inhibition", "result": "13%"}
{"SMILES": "Oc1cccc(Nc2nc(-c3ccc(F)cc3F)cs2)c1", "target": "Vasoactive intestinal polypeptide receptor 1 (VIPR1, Homo sapiens, UniProt P32241)", "test": "cell-free assay", "setting": "10 µM", "quantity": "inhibition", "result": "-0.5%"}
{"SMILES": "O=C(Nc1ccc(OC(F)(F)F)cc1)c1ccccc1", "target": "MAOA", "test": "enzyme activity, inhibitor", "setting": "1 µM, 20 min", "quantity": "inhibition", "result": "24%"}
{"SMILES": "COc1cccc(Nc2nc3cc(C(=O)O)ccc3c3cnccc23)c1", "target": "Homeodomain-interacting protein kinase 3 (HIPK3, Homo sapiens, UniProt Q9H422)", "test": "enzyme activity, inhibitor, radiometric", "setting": "1 µM", "quantity": "remaining activity", "result": "8%"}
{"SMILES": "O=C(Nc1ccc([N+](=O)[O-])cc1)c1ccc([N+](=O)[O-])cc1Cl", "target": "MAOA", "test": "enzyme activity, inhibitor", "setting": "1 µM, 20 min", "quantity": "inhibition", "result": "13%"}
{"SMILES": "O=C(O)c1ccc2c(c1)nc(NCCc1cccc(F)c1)c1ccncc12", "target": "HIPK4", "test": "enzyme activity, inhibitor, radiometric", "setting": "1 µM", "quantity": "remaining activity", "result": "-10%"}
